B1: tRNA (parent)
chain: GUUCCGUUGGCGUAAUGGUAACGCGUCUCCCUCCUAAGGAGAAGACUGCGGGUUCGAGUCCCGUACGGAACG

This sample holds only a part of the variants without activity. Where only a bound is given, the exact number is not on record here.

This data set covers variants of B1. The data set can be described thus: yeast fitness relative to wild type (ratio to wild type); higher = fitter; tRNA-Arg(CCU), competitive growth, 37 C, YPD. In outline:
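For this measurement, the tRNA-Arg(CCU) gene was varied by chemical synthesis at a 3% per-site mutation rate across 69 sites, and each variant was placed at the native genomic locus in Saccharomyces cerevisiae. The pooled strains went through a 24-hour competition in YPD at 37°C in six parallel replicates, with amplicons from start and end populations read by 100-nucleotide paired-end sequencing. Darwinian fitness relative to wild type followed from the change in each genotype's frequency. Genotypes needed ≥ 100 starting reads, and estimates < 0.5 were set to 0.5.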
With C4G A21G C27U G52C G58A, the yeast fitness is ≤ 0.5.

Consider C4G C5U U47A C55U A57C, for which the yeast fitness is ≤ 0.5.

With C4G G9A G39A, the yeast fitness is 0.576.

In the case of C4G G12C C33G G44C, the yeast fitness is ≤ 0.5.

Consider C4G A15C U26G G41C C60G, for which the yeast fitness amounted to 0.631.

Take C4G A15C A57U C61G: the yeast fitness was ≤ 0.5.

C4G A45U G48C: the yeast fitness came out at 0.501.

On to C4G C11U A69U, for which the yeast fitness came out at 0.539.

Turning to C4G A21G A45U C49U A70C, the yeast fitness is ≤ 0.5.

For C4G C31U C55A, the yeast fitness was ≤ 0.5.

C4G C33U A37U G38A A42C: the yeast fitness was ≤ 0.5.

Consider C4G C55U C66G, for which the yeast fitness is ≤ 0.5.

Turning to C4G C24U C33G G48A C49U, the yeast fitness was ≤ 0.5.

For the variant C4G G6A C30A C34U C46U, the yeast fitness was ≤ 0.5.

Take C4A U54G A65U: the yeast fitness is ≤ 0.5.

For the variant C4G A40U A45U, the yeast fitness was determined as 0.546.

As to C4G C5G G10A G18A G44C C61A C62U C66U, the yeast fitness is ≤ 0.5.

In the case of C4G A15U A40C, the yeast fitness was ≤ 0.5.

Take C4G G6A U47A: the yeast fitness was determined as 0.61.

In the case of C4G G6A U47G, the yeast fitness was ≤ 0.5.

As to C4G C31A, the yeast fitness was determined as 0.817.

In the case of C4G A14U C24U C49G, the yeast fitness was ≤ 0.5.

As for C4G A21G A45U C49U U64C C66U, the yeast fitness was ≤ 0.5.

On to C4G C24A C34A U47C, for which the yeast fitness is ≤ 0.5.

Regarding C4G C29U, the yeast fitness was 0.751.

Take C4G C29G: the yeast fitness is 0.69.

With C4G C24G C34U U47A G48C C60U, the yeast fitness is 0.521.

Turning to C4G C5A A21C U54A A65U A69C, the yeast fitness is ≤ 0.5.

C4A U64C G68C: the yeast fitness was determined as 0.971.

C4G C24U U35C C66U: the yeast fitness came to 0.559.

On to C4A U35A A37U G67U, for which the yeast fitness was ≤ 0.5.

Regarding C4G G41A A45U, the yeast fitness was determined as 0.537.

C4G A40G A42U: the yeast fitness is ≤ 0.5.

C4G A40U C49A C55U: the yeast fitness came out at 0.515.

Consider C4G A14G C24G, for which the yeast fitness is ≤ 0.5.

For the variant C4G C11G C55U C61A, the yeast fitness worked out at 0.567.

With C4A U35A U47C C49U C62A A69G, the yeast fitness is ≤ 0.5.

For C4G A40C G68C, the yeast fitness was ≤ 0.5.

C4G C11U C29G G63C C66U: the yeast fitness is ≤ 0.5.

On to C4G G41A A45U G56C, for which the yeast fitness is ≤ 0.5.

Consider C4G C11U U19A U32A A37U, for which the yeast fitness was ≤ 0.5.

Consider C4G G17C C33A G56C A70C, for which the yeast fitness worked out at 0.542.

For the variant C4G C29G A57C, the yeast fitness was 0.612.

C4G C29G C49U C60G: the yeast fitness was ≤ 0.5.

With C4G C49A, the yeast fitness turned out to be 0.541.

As to C4G C49G, the yeast fitness is 0.682.

C4G C49U: the yeast fitness was 0.933.

For the variant C4G A20U C29U C49U, the yeast fitness was ≤ 0.5.

Regarding C4G A65G, the yeast fitness worked out at 1.02.

As for C4G A65U, the yeast fitness came to 0.793.

As for C4G C34U G41A, the yeast fitness was ≤ 0.5.

For the variant C4G C29G A37U C49A G58C, the yeast fitness worked out at 0.502.

As to C4G C11G G41C U59G A70G, the yeast fitness is ≤ 0.5.

Regarding C4G A57U U59C G67A, the yeast fitness was ≤ 0.5.

With C4A U32C A40U C49G G68C, the yeast fitness is ≤ 0.5.

With C4G G17A C55G A70U, the yeast fitness is ≤ 0.5.

For C4G A15G A43G A57C A65U, the yeast fitness is ≤ 0.5.

With C4G C30A C49G A65C, the yeast fitness was ≤ 0.5.

Take C4G A36C A37G U64A: the yeast fitness was ≤ 0.5.

As to C4G C55A, the yeast fitness was found to be 0.778.

As for C4G C55G, the yeast fitness stood at 0.612.

Regarding C4G C22G C24U G41A G67U, the yeast fitness is ≤ 0.5.

C4G G10C U35C G38U C46G: the yeast fitness was ≤ 0.5.

In the case of C4G C29G C66U, the yeast fitness was 0.588.

For the variant C4G G12U A14C U16C C49U A65G, the yeast fitness was ≤ 0.5.

For the variant C4G G10C G12A A36C U54G C60U A70G, the yeast fitness was 0.615.

With C4G C29A G50A, the yeast fitness was ≤ 0.5.

As for C4G C29A A57C, the yeast fitness was found to be 0.717.

In the case of C4G C33G A40G, the yeast fitness stood at 0.528.

With C4G C62A G67C, the yeast fitness is ≤ 0.5.

Take C4G C11U C29U A45U: the yeast fitness is ≤ 0.5.

As for C4G G12A C27A C31A G52A G58C A70G, the yeast fitness was ≤ 0.5.

With C4G A21C G23C A36U, the yeast fitness worked out at 0.635.

As for C4A U32C A42C, the yeast fitness is 0.578.

As to C4G G6A C24U A40U C49A, the yeast fitness was ≤ 0.5.

For the variant C4G G10U A14U C24U C33U G52A, the yeast fitness was found to be 0.544.

For C4G C31U A37G, the yeast fitness was 0.653.

For C4G C30A, the yeast fitness stood at 0.679.

Consider C4G C30U, for which the yeast fitness turned out to be 0.852.

Turning to C4G A14U G23A G56C, the yeast fitness was ≤ 0.5.

In the case of C4G G50A G56A, the yeast fitness was found to be 0.727.

Take C4G G44C C49G G56A C61G A65U A69G: the yeast fitness worked out at 0.641.

In the case of C4G A15U C33A G68C, the yeast fitness was ≤ 0.5.

On to C4G G17A C30U G56A, for which the yeast fitness is ≤ 0.5.

Consider C4G C29U C30G G39C, for which the yeast fitness was ≤ 0.5.

C4G A40U: the yeast fitness was 0.754.

For C4G A40G, the yeast fitness turned out to be 0.74.

In the case of C4G C11A U35A A45G C49U U59G G67U, the yeast fitness is ≤ 0.5.

On to C4G C29G A36C A37U G38A A40C A45G G51A, for which the yeast fitness is ≤ 0.5.

For C4G C11A U35A C49U U59G G67U, the yeast fitness came out at 0.554.

C4G A21C A43U: the yeast fitness was ≤ 0.5.

Take C4G G18C G58C C61U G68A: the yeast fitness worked out at 0.615.

With C4G A43U A70U, the yeast fitness came out at 0.623.

With C4G C11G U26A, the yeast fitness was ≤ 0.5.

For C4G A15G U54A A70U, the yeast fitness was ≤ 0.5.

Take C4G G9A U32C C33U: the yeast fitness is ≤ 0.5.

Regarding C4G C11A U19C G23C U47C, the yeast fitness worked out at 0.663.

Turning to C4G G17A U28A C55U, the yeast fitness was ≤ 0.5.

C4G G9C G52A G63C: the yeast fitness is ≤ 0.5.

For the variant C4G C34G, the yeast fitness worked out at 0.574.

Consider C4G C34U, for which the yeast fitness was found to be 0.624.

C4G G9C C27A A36G C46A C55U A65C: the yeast fitness was ≤ 0.5.

C4G G6C G9A A20G C55A C61A: the yeast fitness came out at 0.615.

C4G C5G C30U C31U A45U: the yeast fitness is ≤ 0.5.

As to C4G G12U A14C A57G, the yeast fitness was ≤ 0.5.

Turning to C4G A14C G25C A45U U47A A57U, the yeast fitness is ≤ 0.5.

For C4G C5U G44C, the yeast fitness is ≤ 0.5.

As to C4G C5U A20U G39C A40G A70U, the yeast fitness was ≤ 0.5.

Consider C4G G6C C34G A42G C46G, for which the yeast fitness was ≤ 0.5.

With C4G C30A G52C C66U, the yeast fitness is ≤ 0.5.

As for C4G C5U C49A, the yeast fitness was ≤ 0.5.

Take C4G A21C: the yeast fitness came out at 0.609.

As for C4G C22U C49A, the yeast fitness was ≤ 0.5.

For the variant C4G C5G C31A U35C, the yeast fitness was ≤ 0.5.

For the variant C4G G17A A57U U59C, the yeast fitness was ≤ 0.5.

On to C4G A42G A45U U54C C55G C61A, for which the yeast fitness is ≤ 0.5.

As to C4G C11G C34U G38A G44C, the yeast fitness was ≤ 0.5.

Turning to C4G A21G A36U, the yeast fitness is ≤ 0.5.

For the variant C4G G17A U26C U28C A40G A70C, the yeast fitness is ≤ 0.5.

In the case of C4G C24A C34A C66A, the yeast fitness is ≤ 0.5.

On to C4G A42U G50C C62A G67U, for which the yeast fitness is ≤ 0.5.

Turning to C4G A14G G52A, the yeast fitness was ≤ 0.5.

In the case of C4G G51C U54A, the yeast fitness was ≤ 0.5.

As to C4G C22G C29A, the yeast fitness is ≤ 0.5.

As for C4G C29G C60A G67C, the yeast fitness came to 0.564.

C4G C5G C11A G38A G67A: the yeast fitness is ≤ 0.5.

As for C4A U28G C31U A40C A57G, the yeast fitness is ≤ 0.5.

Take C4G C5G C11A A69C A70C: the yeast fitness is ≤ 0.5.

As for C4G C61G A65C, the yeast fitness is ≤ 0.5.

For the variant C4G A14U C31U G44A C46U C49U, the yeast fitness is ≤ 0.5.

With C4A U35G, the yeast fitness was 0.564.

For C4G G9A A45C A57C G58C, the yeast fitness was ≤ 0.5.

For C4G C11U C22G A40U A43G U53C A70G, the yeast fitness is ≤ 0.5.

Regarding C4G C24A A42G, the yeast fitness is ≤ 0.5.

On to C4G C5U C22G U64A, for which the yeast fitness was 0.542.

C4G G12A G52A: the yeast fitness was ≤ 0.5.

On to C4G A20G C22G C33U A36C A40U, for which the yeast fitness was ≤ 0.5.

As for C4G A14U U59G, the yeast fitness is ≤ 0.5.

C4G C5U A37U C61A: the yeast fitness is ≤ 0.5.

Turning to C4G C34U C66G, the yeast fitness is ≤ 0.5.

For C4G C5U G39A G44C, the yeast fitness is ≤ 0.5.

For the variant C4G A37G, the yeast fitness is 0.851.

Turning to C4G A37U G58C C60A, the yeast fitness is ≤ 0.5.

C4G C24A C46U C60A: the yeast fitness was found to be 0.521.

As for C4G C24U, the yeast fitness was 0.993.

In the case of C4G C31A G58A, the yeast fitness came to 0.635.

In the case of C4G C11U A36G G63A, the yeast fitness was ≤ 0.5.

C4A U53C G67C: the yeast fitness came to 0.537.

As for C4G C11G C49U C60U, the yeast fitness was ≤ 0.5.

Regarding C4A U35C A57U, the yeast fitness is ≤ 0.5.

On to C4G G10C G12C A21C G48C A57G G68C, for which the yeast fitness stood at 0.519.

As to C4G A14C A20G, the yeast fitness was 0.619.

Consider C4G C33G A65U, for which the yeast fitness was 0.605.

With C4G C22G G67C, the yeast fitness was 0.528.

C4A U54C C61G: the yeast fitness was ≤ 0.5.

With C4G A45U G48C C49G, the yeast fitness was ≤ 0.5.

As for C4G A45G, the yeast fitness was found to be 0.826.

For C4G C11U A40C A57U, the yeast fitness stood at 0.623.

In the case of C4G G17C C33G U59C, the yeast fitness was ≤ 0.5.

Take C4G C60U: the yeast fitness was 0.817.

In the case of C4G C5U C55U, the yeast fitness was 0.544.

As to C4G C24A C34A U35G C49A C62G, the yeast fitness is ≤ 0.5.

Turning to C4G G6A U13G A14G A69U, the yeast fitness was ≤ 0.5.

Regarding C4G A21U C49G C66G G68C, the yeast fitness was 0.673.

As to C4G A20U C22G A37C A43C A65G, the yeast fitness is ≤ 0.5.

Turning to C4G G18C A37C A57C, the yeast fitness was ≤ 0.5.

On to C4G G17A C34A A43G G68A, for which the yeast fitness is ≤ 0.5.

The values above are taken from the RNAGym collection of RNA variant scans (doi:10.1126/science.aae0568).
